# Tests used:
# [1] = test system: Canis familiaris; experiment: Conduction time for ventricular refractory period of the first premature stimulus was tested in dogs at a dose of 1.0 mg/kg through intravenous administration. (baseline value- 137+/-4); assay type: functional, Canis lupus familiaris, Cardiac ventricle
# [2] = test system: Canis familiaris; experiment: Compound was tested in vivo in dogs at a dose of 1.0 mg/kg through intravenous route and time at which sustained ventricular arrhythmias were induced was recorded.(Base line value-3); assay type: functional, Canis lupus familiaris, Cardiac ventricle
# How it was run: (§1)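 Dogs with myocardial infarction were studied 3-9 days after infarction. They were reanesthetized with pentobarbital, ventilated, and electrodes were placed via thoracotomy; blood gases were monitored. Control ERPs and reproducible inducibility were set by programmed electrical stimulation, then cumulative iv doses were given. Agents were in glass-distilled water or NaOH-neutralized saline (pH 6.7-7.0). Animals were counted per category: NI, nonsustained, sustained, VF, or AV block preventing atrial pacing.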
# [3] = test system: Canis familiaris; experiment: Conduction time for ventricular refractory period of the second premature stimulus was tested in dogs at a dose of 1.0 mg/kg through intravenous administration. (baseline value- 123+/-4); assay type: functional, Canis lupus familiaris, Cardiac ventricle
# [4] = test system: Canis familiaris; experiment: Compound was tested in vivo in dogs at a dose of 0.3 mg/kg through intravenous route and time at which ventricular arrhythmias were not indicible was recorded.(Base line value-1); assay type: functional, Canis lupus familiaris, Cardiac ventricle; how it was run: as §1
# [5] = test system: Canis familiaris; experiment: Conduction time from Q wave to T wave of lead II electrocardiogram corrected for heart rate was tested in dogs at a dose of 0.1 mg/kg through intravenous administration. (baseline value- 352+/-7); assay type: functional, Canis lupus familiaris
# [6] = test system: Canis familiaris; experiment: Conduction time from the atrium to His bundle was tested in dogs at a dose of 0.1 mg/kg through intravenous administration. (baseline value- 73+/-3 ); assay type: functional, Canis lupus familiaris
# [7] = test system: Canis familiaris; experiment: Compound was tested in vivo in dogs at a dose of 1.0 mg/kg through intravenous route and time at which nonsustained ventricular arrhythmias were induced was recorded.(Base line value-1); assay type: functional, Canis lupus familiaris, Cardiac ventricle; how it was run: as §1
# [8] = test system: Canis familiaris; experiment: Compound was tested in vivo in dogs at a dose of 1.0 mg/kg through intravenous route and time at which ventricular arrhythmias were not indicible was recorded.(Base line value-1); assay type: functional, Canis lupus familiaris, Cardiac ventricle; how it was run: as §1
# [9] = test system: Canis familiaris; experiment: Conduction time from the atrium to His bundle was tested in dogs at a dose of 1.0 mg/kg through intravenous administration. (baseline value- 73+/-3 ); assay type: functional, Canis lupus familiaris
# [10] = test system: Canis familiaris; experiment: Conduction time for ventricular refractory period of the second premature stimulus was tested in dogs at a dose of 0.3 mg/kg through intravenous administration. (baseline value- 123+/-4); assay type: functional, Canis lupus familiaris, Cardiac ventricle
# [11] = test system: Canis familiaris; experiment: Conduction time from Q wave to T wave of lead II electrocardiogram corrected for heart rate was tested in dogs at a dose of 1.0 mg/kg through intravenous administration. (baseline value- 352+/-7); assay type: functional, Canis lupus familiaris
# [12] = test system: Canis familiaris; experiment: Conduction time from the His bundle to the onset of ventricular depolarizations was tested in dogs at a dose of 0.3 mg/kg through intravenous administration. (baseline value- 17+/-1 ); assay type: functional, Canis lupus familiaris, Cardiac ventricle
# [13] = test system: Canis familiaris; experiment: Conduction time for ventricular refractory period of the first premature stimulus was tested in dogs at a dose of 0.1 mg/kg through intravenous administration. (baseline value- 137+/-4); assay type: functional, Canis lupus familiaris, Cardiac ventricle
# [14] = organism: Oryctolagus cuniculus; experiment: Tested for rate automaticity measured in beats per minute from unpaced right atria of rabbit heart.; assay type: functional
# How it was run: (§2)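 Isolated rabbit heart tissues, all from one heart, each its own baseline; 2 h equilibration, perfusate changed every 15 min, basal stimulation 2 Hz between measurements. Exposed to 10^-7, 10^-6 and 10^-5 M drug, 15 min each; values reported at 10^-5 M as percent change from baseline. Drug solutions prepared daily in glass-distilled water. Force and rate recorded on polygraph.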
# [15] = test system: Canis familiaris; experiment: Compound was tested in vivo in dogs at a dose of 0.1 mg/kg through intravenous route and time at which nonsustained ventricular arrhythmias were induced was recorded.(Base line value-1); assay type: functional, Canis lupus familiaris, Cardiac ventricle; how it was run: as §1
# [16] = test system: Canis familiaris; experiment: Compound was tested in vivo in dogs at a dose of 0.3 mg/kg through intravenous route and time at which sustained ventricular arrhythmias were induced was recorded.(Base line value-3); assay type: functional, Canis lupus familiaris, Cardiac ventricle; how it was run: as §1
# [17] = test system: Canis familiaris; experiment: Conduction time from the His bundle to the onset of ventricular depolarizations was tested in dogs at a dose of 1.0 mg/kg through intravenous administration. (baseline value- 17+/-1 ); assay type: functional, Canis lupus familiaris, Cardiac ventricle
# [18] = test system: Canis familiaris; experiment: Conduction time from the atrium to His bundle was tested in dogs at a dose of 0.3 mg/kg through intravenous administration. (baseline value- 73+/-3 ); assay type: functional, Canis lupus familiaris
# [19] = test system: Canis familiaris; experiment: Conduction time for ventricular refractory period of the second premature stimulus was tested in dogs at a dose of 0.1 mg/kg through intravenous administration. (baseline value- 123+/-4); assay type: functional, Canis lupus familiaris, Cardiac ventricle
# [20] = organism: Oryctolagus cuniculus; experiment: Tested for force of contraction measured in mg at a pacing rate of 2 Hz in vitro with rabbit heart tissue preparations.; assay type: functional; how it was run: as §2
# [21] = test system: Canis familiaris; experiment: Compound was tested in vivo in dogs at a dose of 0.1 mg/kg through intravenous route and number of animals in which ventricular fibrillation was induced was recorded.(Base line value-6)
# [22] = organism: Oryctolagus cuniculus; experiment: Tested for effective refractory period measured at a pacing rate of 3 Hz in vitro with rabbit heart tissue preparations.; assay type: functional; set-up: unit: %; how it was run: as §2
# [23] = test system: Canis familiaris; experiment: Compound was tested in vivo in dogs at a dose of 1.0 mg/kg through intravenous route and time at which ventricular fibrillation was induced was recorded.(Base line value-6); assay type: functional, Canis lupus familiaris, Cardiac ventricle; how it was run: as §1
# [24] = test system: Canis familiaris; experiment: Conduction time from Q wave to T wave of lead II electrocardiogram corrected for heart rate was tested in dogs at a dose of 0.3 mg/kg through intravenous administration. (baseline value- 352+/-7); assay type: functional, Canis lupus familiaris
# [25] = test system: Canis familiaris; experiment: Conduction time for ventricular refractory period of the first premature stimulus was tested in dogs at a dose of 0.3 mg/kg through intravenous administration. (baseline value- 137+/-4); assay type: functional, Canis lupus familiaris, Cardiac ventricle
# [26] = organism: Oryctolagus cuniculus; experiment: Tested for effective refractory period measured at a pacing rate of 1 Hz in vitro with rabbit heart tissue preparations.; assay type: functional; how it was run: as §2
# [27] = organism: Oryctolagus cuniculus; experiment: Tested for conduction time measured at a pacing rate of 1 Hz in vitro with rabbit heart tissue preparations.; assay type: functional; how it was run: as §2
# [28] = test system: Canis familiaris; experiment: Compound was tested in vivo in dogs at a dose of 0.3 mg/kg through intravenous route and time at which nonsustained ventricular arrhythmias were induced was recorded.(Base line value-1); assay type: functional, Canis lupus familiaris, Cardiac ventricle; how it was run: as §1
# [29] = test system: Canis familiaris; experiment: Compound was tested in vivo in dogs at a dose of 0.3 mg/kg through intravenous route and time at which ventricular fibrillation was induced was recorded.(Base line value-6); assay type: functional, Canis lupus familiaris, Cardiac ventricle; how it was run: as §1
# [30] = test system: Canis familiaris; experiment: Compound was tested in vivo in dogs at a dose of 0.1 mg/kg through intravenous route and time at which sustained ventricular arrhythmias were induced was recorded.(Base line value-3); assay type: functional, Canis lupus familiaris, Cardiac ventricle; how it was run: as §1
# [31] = organism: Oryctolagus cuniculus; experiment: Tested for conduction time measured at a pacing rate of 3 Hz in vitro with rabbit heart tissue preparations.; assay type: functional; how it was run: as §2
# [32] = test system: Canis familiaris; experiment: Compound was tested in vivo in dogs at a dose of 0.1 mg/kg through intravenous route and time at which ventricular arrhythmias were not indicible was recorded.(Base line value-1); assay type: functional, Canis lupus familiaris, Cardiac ventricle; how it was run: as §1
# [33] = test system: Canis familiaris; experiment: Conduction time from the His bundle to the onset of ventricular depolarizations was tested in dogs at a dose of 0.1 mg/kg through intravenous administration. (baseline value- 17+/-1 ); assay type: functional, Canis lupus familiaris, Cardiac ventricle
smiles,measurement,setting,value
CCCCCCCN(CC)CCCC(O)c1ccc(NS(C)(=O)=O)cc1 (stereo not drawn) [IBUTILIDE],Time,[1],146 ms
same,Time,[2],0 animals
same,Time,[3],128 ms
same,Time,[4],5 animals
same,Time,[5],372 ms
same,Time,[6],73 ms
same,Time,[7],2 animals
same,Time,[8],4 animals
same,Time,[9],77 ms
same,Time,[10],139 ms
same,Time,[11],364 ms
same,Time,[12],17 ms
same,Time,[13],151 ms
same,Rate,[14],-22
same,Time,[15],5 animals
same,Time,[16],0 animals
same,Time,[17],17 ms
same,Time,[18],75 ms
same,Time,[19],137 ms
same,FOC,[20],1.9
same,number of animals,[21],1 animals
same,ERP3,[22],15.8
same,Time,[23],1 animals
same,Time,[24],387 ms
same,Time,[25],154 ms
same,ERP1,[26],18
same,CT1,[27],14.6
same,Time,[28],2 animals
same,Time,[29],2 animals
same,Time,[30],2 animals
same,CT3,[31],31.2
same,Time,[32],3 animals
same,Time,[33],16 ms

# Reference: ChEMBL document CHEMBL1125736, “N-[(omega-amino-1-hydroxyalkyl)phenyl]methanesulfonamide derivatives with class III antiarrhythmic activity” (1991)
